Data as given in ChEMBL document CHEMBL1125117, “Substituted 1,3-dihydro-2H-pyrrolo[2,3-b]pyridin-2-ones as potential antiinflammatory agents” (1990).

Assays:
Rattus norvegicus [1] = assay: In vivo inhibitory activity against fluid in reverse passive Arthus reaction (RPAR) assay at dose 25 mg/kg in the pleural cavity of rats.; type: functional
Method in brief: (§1)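 Male rats, five per group, dosed orally 1 h before iv BSA antigen (5 mg). Rabbit anti-BSA IgG (0.5 mg) given intrapleurally 30 min later. At 4 h, pleural exudate volume was measured and neutrophils counted (Coulter) after saline-EDTA lavage. Reported as % reduction in cells and fluid relative to control.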

Rattus norvegicus [2] = assay: In vivo inhibitory activity against cells in reverse passive Arthus reaction (RPAR) assay at dose 25 mg/kg in the pleural cavity of rats.; type: functional; method in brief: as §1
[3] = biological target: T1, Polyunsaturated fatty acid 5-lipoxygenase (Homo sapiens) (UniProt P09917); assay: In vitro inhibitory activity against 5-lipoxygenase in human polymorphonuclear (PMN) cells; details: concentration not given here
T1 sequence (whole entry): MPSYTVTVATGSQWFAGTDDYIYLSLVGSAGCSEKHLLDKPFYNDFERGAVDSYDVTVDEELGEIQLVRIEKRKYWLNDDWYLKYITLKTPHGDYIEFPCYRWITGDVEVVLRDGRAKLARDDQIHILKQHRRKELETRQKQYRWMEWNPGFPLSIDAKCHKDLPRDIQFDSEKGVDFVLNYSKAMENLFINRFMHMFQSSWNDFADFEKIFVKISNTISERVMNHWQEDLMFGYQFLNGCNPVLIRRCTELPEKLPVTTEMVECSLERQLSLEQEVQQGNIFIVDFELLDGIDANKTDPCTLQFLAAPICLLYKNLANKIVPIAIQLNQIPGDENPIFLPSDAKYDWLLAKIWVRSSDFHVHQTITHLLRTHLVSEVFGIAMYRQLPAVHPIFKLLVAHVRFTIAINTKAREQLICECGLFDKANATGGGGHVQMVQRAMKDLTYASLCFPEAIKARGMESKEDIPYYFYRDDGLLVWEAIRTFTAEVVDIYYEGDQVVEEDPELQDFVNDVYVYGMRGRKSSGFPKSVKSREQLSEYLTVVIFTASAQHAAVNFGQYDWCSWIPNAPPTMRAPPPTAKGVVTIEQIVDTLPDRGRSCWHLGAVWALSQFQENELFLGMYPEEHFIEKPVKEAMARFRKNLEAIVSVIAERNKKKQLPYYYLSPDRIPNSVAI
Method in brief: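 Human PMN neutrophils (2×10^7 cells/mL) in HEPES buffer with 1 mM CaCl2, preincubated 4 min with test compound in DMSO vehicle. Then stimulated with [14C]arachidonic acid plus calcium ionophore A23187 for 5 min and stopped with methanol. 5-HETE was quantitated by HPLC. Reported as % inhibition versus vehicle, tested at 15 μM.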

Rattus norvegicus [4] = assay: In vivo effect on prostaglandin and leukotriene mediated production in rat pleural cavity was assessed by the inhibition of cell influx in 5-lipoxygenase/ cyclooxygenase at dose 40 mg/kg; type: functional
Method in brief: (§2)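 Rat reversed passive Arthus pleurisy, oral dosing 1 h before challenge. BSA given iv (5 mg), then rabbit anti-BSA IgG intrapleurally 30 min later. At 4 h, exudate was collected into indomethacin/NDGA and its volume recorded. Neutrophils were counted by Coulter counter. TXB2 and LTE4 in ethanol-extracted supernatant were measured by RIA with tritiated recovery spikes. Reported as % inhibition versus control.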

Rattus norvegicus [5] = assay: In vivo effect on prostaglandin and leukotriene mediated production in rat pleural cavity was assessed by the inhibition of TXB2 in 5-lipoxygenase/ cyclooxygenase at dose 40 mg/kg; type: functional; method in brief: as §2
Rattus norvegicus [6] = assay: In vivo effect on prostaglandin and leukotriene mediated production in rat pleural cavity was assessed by the inhibition of LTE4 in 5-lipoxygenase/ cyclooxygenase at dose 40 mg/kg
Rattus norvegicus [7] = assay: In vivo antiinflammatory activity against edema formation in the noninjected(secondary) paw of the rat (before edema stimulation) at dose 25 mg/kg; type: functional
Method in brief: (§3)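 Adjuvant arthritis in rats, prophylactic regimen. Oral dosing began 1 h before challenge and continued for 21 consecutive days. Heat-killed M. tuberculosis in paraffin oil (6 mg/mL), 0.1 mL injected into the left hind paw, with methylcellulose-treated controls. Both hind paw volumes measured by plethysmograph on day 21. Reported as % change relative to control.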

[8] = biological target: Cyclooxygenase (Homo sapiens) (UniProt P35354+P23219); assay: In vitro inhibitory activity against Prostaglandin G/H synthase in human platelets; set-up: concentration or dose not given beside the values; details: concentration not given here
Method in brief: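 Human platelets (2×10^5/mL) in HEPES buffer with 0.5 mM EGTA and 1.5 mM CaCl2, incubated 4 min with compound in DMSO vehicle. Then given [14C]arachidonic acid and A23187 ionophore for 5 min and stopped with methanol. HHT was measured by reverse-phase HPLC. Reported as % inhibition of HHT versus vehicle, at 15 μM.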

Rattus norvegicus [9] = assay: In vivo antiinflammatory activity against edema formation in the injected(primary) paw of the rat(before edema stimulation) at dose 25 mg/kg; type: functional; method in brief: as §3
Rattus norvegicus [10] = assay: In vivo effect on prostaglandin and leukotriene mediated production in rat pleural cavity was assessed by the inhibition of fluid volume in 5-lipoxygenase/ cyclooxygenase at dose 40 mg/kg; type: functional; method in brief: as §2
Rattus norvegicus [11] = assay: In vivo effect on prostaglandin and leukotriene mediated production in rat pleural cavity was assessed by the inhibition of cell influx in 5-lipoxygenase/ cyclooxygenase at dose 25 mg/kg; type: functional; method in brief: as §2
Rattus norvegicus [12] = assay: In vivo effect on prostaglandin and leukotriene mediated production in rat pleural cavity was assessed by the inhibition of LTE4 in 5-lipoxygenase/ cyclooxygenase at dose 25 mg/kg; type: functional; method in brief: as §2
Rattus norvegicus [13] = assay: In vivo effect on prostaglandin and leukotriene mediated production in rat pleural cavity was assessed by the inhibition of fluid volume in 5-lipoxygenase/ cyclooxygenase at dose 25 mg/kg; type: functional; details: for inhibition in vivo at 25 mg/kg: Rattus norvegicus, Pleural cavity; for Inhibition: 25 mg/kg; method in brief: as §2
Rattus norvegicus [14] = assay: In vivo effect on prostaglandin and leukotriene mediated production in rat pleural cavity was assessed by the inhibition of TxB2 in 5-lipoxygenase/ cyclooxygenase at dose 25 mg/kg
Rattus norvegicus [15] = assay: In vivo effect on prostaglandin and leukotriene mediated production in rat pleural cavity was assessed by the inhibition of cell influx in 5-lipoxygenase/ cyclooxygenase at dose 20 mg/kg; type: functional; method in brief: as §2
Rattus norvegicus [16] = assay: In vivo effect on prostaglandin and leukotriene mediated production in rat pleural cavity was assessed by the inhibition of LTE4 in 5-lipoxygenase/ cyclooxygenase at dose 20 mg/kg
Rattus norvegicus [17] = assay: In vivo effect on prostaglandin and leukotriene mediated production in rat pleural cavity was assessed by the inhibition of TXB2 in 5-lipoxygenase/ cyclooxygenase at dose 20 mg/kg; type: functional; method in brief: as §2
Rattus norvegicus [18] = assay: In vivo effect on prostaglandin and leukotriene mediated production in rat pleural cavity was assessed by the inhibition of fluid volume in 5-lipoxygenase/ cyclooxygenase at dose 20 mg/kg; type: functional; method in brief: as §2
Rattus norvegicus [19] = assay: In vivo effect on prostaglandin and leukotriene mediated production in rat pleural cavity was assessed by the inhibition of TXB2 in 5-lipoxygenase/ cyclooxygenase at dose 25 mg/kg; type: functional; method in brief: as §2
Rattus norvegicus [20] = assay: In vivo antiinflammatory activity against edema formation in the noninjected(secondary) paw of the rat (before edema stimulation) at dose 2.0 mg/kg; type: functional; method in brief: as §3
Rattus norvegicus [21] = assay: In vivo effect on prostaglandin and leukotriene mediated production in rat pleural cavity was assessed by the inhibition of fluid volume in 5-lipoxygenase/ cyclooxygenase at dose 1.0 mg/kg; type: functional; method in brief: as §2
Rattus norvegicus [22] = assay: In vivo effect on prostaglandin and leukotriene mediated production in rat pleural cavity was assessed by the inhibition of cell influx in 5-lipoxygenase/ cyclooxygenase at dose 1.0 mg/kg; type: functional; method in brief: as §2
Rattus norvegicus [23] = assay: In vivo antiinflammatory activity against edema formation in the noninjected(secondary) paw of the rat (after edema stimulation) at dose 2.0 mg/kg; type: functional
Rattus norvegicus [24] = assay: In vivo antiinflammatory activity against edema formation in the injected(primary) paw of the rat(after edema stimulation) at dose 25 mg/kg; type: functional
Method in brief: (§4)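 Adjuvant arthritis in rats, therapeutic regimen. Heat-killed M. tuberculosis in paraffin oil (6 mg/mL), 0.1 mL injected into the left hind paw. Lesion allowed to develop 7 days before the first oral dose, with methylcellulose-treated controls. Paw volumes measured by plethysmograph, final reading on day 21. Reported as % change in paw volume relative to control.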

Rattus norvegicus [25] = assay: In vivo antiinflammatory activity against edema formation in the noninjected(secondary) paw of the rat (after edema stimulation) at dose 25 mg/kg; type: functional; method in brief: as §4

| SMILES | inhibition [3] | inhibition [8] | ED50 (Rattus norvegicus [1]) | ED50 (Rattus norvegicus [2]) | inhibition in vivo at 25 mg/kg (Rattus norvegicus [7]) | inhibition in vivo at 25 mg/kg (Rattus norvegicus [9]) | inhibition in vivo at 25 mg/kg (Rattus norvegicus [1]) | inhibition in vivo at 25 mg/kg (Rattus norvegicus [2]) | inhibition in vivo at 25 mg/kg (Rattus norvegicus [11]) | inhibition in vivo at 25 mg/kg (Rattus norvegicus [12]) | inhibition in vivo at 25 mg/kg (Rattus norvegicus [13]) | TxB2 inhibition (Rattus norvegicus [14]) | inhibition in vivo at 25 mg/kg (Rattus norvegicus [19]) | other results |
| --- | --- | --- | --- | --- | --- | --- | --- | --- | --- | --- | --- | --- | --- | --- |
| CC1(C)C(=O)N(c2ccc(Cl)c(Cl)c2)c2ncccc21 | 0% | 0% | – | – | – | – | 25% | 26% | 26% | 46% | 25% | 44% | – | – |
| CC(C)(C(=O)[O-])c1cccnc1Nc1ccc(Cl)cc1.[Na+] | 0% | 28% | 9.6 mg/kg | 11.3 mg/kg | 34% | 14% | – | – | 62% | 76% | 71% | 81% | – | – |
| CN1C(=O)C(C)(C)c2cccnc21 | – | – | – | – | – | – | 53% | 69% | 69% | – | 53% | – | 17% | Inhibition (Rattus norvegicus [13]): 53% |
| COc1ccc2c(c1)c(CC(=O)O)c(C)n2C(=O)c1ccc(Cl)cc1 [INDOMETHACIN] | – | – | – | – | – | – | – | – | – | – | – | – | – | inhibition in vivo at 2 mg/kg (Rattus norvegicus [20]): 70%; inhibition in vivo at 1 mg/kg (Rattus norvegicus [21]): 24%; inhibition in vivo at 1 mg/kg (Rattus norvegicus [22]): 48%; inhibition in vivo at 2 mg/kg (Rattus norvegicus [23]): 88% |

Further lines, with some results ahead:

| inhibition [3] | inhibition [8] | SMILES | ED50 (Rattus norvegicus [1]) | ED50 (Rattus norvegicus [2]) | inhibition in vivo at 25 mg/kg (Rattus norvegicus [7]) | inhibition in vivo at 25 mg/kg (Rattus norvegicus [9]) | inhibition in vivo at 25 mg/kg (Rattus norvegicus [1]) | inhibition in vivo at 25 mg/kg (Rattus norvegicus [2]) | inhibition in vivo at 25 mg/kg (Rattus norvegicus [11]) | inhibition in vivo at 25 mg/kg (Rattus norvegicus [12]) | inhibition in vivo at 25 mg/kg (Rattus norvegicus [13]) | TxB2 inhibition (Rattus norvegicus [14]) | inhibition in vivo at 25 mg/kg (Rattus norvegicus [19]) | other results |
| --- | --- | --- | --- | --- | --- | --- | --- | --- | --- | --- | --- | --- | --- | --- |
| 0% | 0% | CC1(C)C(=O)N(c2ccccc2)c2ncccc21 | 35.1 mg/kg | 21.9 mg/kg | 24% | 0% | – | – | – | – | – | – | – | inhibition in vivo at 40 mg/kg (Rattus norvegicus [4]): 70%; inhibition in vivo at 40 mg/kg (Rattus norvegicus [5]): 54%; LTE4 inhibition (Rattus norvegicus [6]): 54%; inhibition in vivo at 40 mg/kg (Rattus norvegicus [10]): 60% |
| 2% | 0% | CC1(C)C(=O)N(c2ccc(F)cc2)c2ncccc21 | 29.5 mg/kg | 4.5 mg/kg | 48% | 0% | – | – | – | – | – | – | – | inhibition in vivo at 20 mg/kg (Rattus norvegicus [15]): 70%; LTE4 inhibition (Rattus norvegicus [16]): 36%; inhibition in vivo at 20 mg/kg (Rattus norvegicus [17]): 53%; inhibition in vivo at 20 mg/kg (Rattus norvegicus [18]): 43% |
| 3% | 0% | CC1(C)C(=O)N(c2cccc(Cl)c2)c2ncccc21 | – | – | 31% | 0% | 49% | 51% | 51% | 59% | 49% | 62% | – | – |
| 11% | – | COc1ccc(N2C(=O)C(C)(C)c3cccnc32)cc1 | – | – | 0% | 0% | 42% | 63% | 63% | – | – | – | 34% | – |
| 13% | 47% | CC1(C)C(=O)N(c2ccc(Cl)cc2)c2ncccc21 | 27.9 mg/kg | 4.5 mg/kg | 65% | 13% | – | – | 73% | – | 83% | – | 78% | inhibition in vivo at 25 mg/kg (Rattus norvegicus [24]): 31%; Inhibition (Rattus norvegicus [13]): 83%; inhibition in vivo at 25 mg/kg (Rattus norvegicus [25]): 54% |
